Assay [1] concerns HUVEC. The assay can be described thus: Cytotoxicity against HUVEC assessed as inhibition of cell proliferation rate at 10 uM after 72 hrs by MTT assay relative to control. Format: functional. The settings on record: Homo sapiens. For orientation: Formazan colour is commonly taken as a measure of viable cells.
For assay [2], the system named is HUVEC. As to the kind of experiment: Cytotoxicity against HUVEC assessed as inhibition of cell proliferation rate at 100 uM after 72 hrs by MTT assay relative to control. The conditions noted are these: Homo sapiens. Format: functional.
For assay [3], the system named is A549. The assay can be described thus: Cytotoxicity against human A549 cells assessed as inhibition of cell proliferation rate after 72 hrs by MTT assay. Format: functional, cell-based. The settings on record: A549, 72 h. Put shortly: (§1)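 Cells seeded at 3.5 × 10^4 cells/mL and cultured 24 h (37 °C, 5% CO2), then exposed to compounds for 72 h. DMSO at 0.5% final served as the vehicle control. IC50 taken from triplicate experiments, reported as mean.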

In assay [4] the test system is HepG2. The assay can be described thus: Cytotoxicity against human HepG2 cells assessed as inhibition of cell proliferation rate after 72 hrs by MTT assay. Format: functional, cell-based. The conditions noted are these: HepG2, 72 h. Put shortly:
as §1

The test system of assay [5] is HUVEC. The assay can be described thus: Cytotoxicity against HUVEC assessed as inhibition of cell proliferation rate after 72 hrs by MTT assay. Format: functional, cell-based. The settings on record: Homo sapiens. Put shortly: as §1
For assay [6], the system named is HCT-116. As to the kind of experiment: Cytotoxicity against human HCT116 cells assessed as inhibition of cell proliferation rate after 72 hrs by MTT assay. Format: functional, cell-based. The conditions noted are these: HCT-116, 72 h. The essentials:
as §1

Assay [7] deals with A549. As to the kind of experiment: Inhibition of alpha-tubulin formation in human A549 cells at 250 uM after 24 hrs by TRITC/Hoechst 33258 staining-based immunofluorescence microscopic analysis. Format: cell-based.
The test system of assay [8] is HUVEC. The assay can be described thus: Induction of vascular disruption in HUVEC after 16 hrs by inverted microscopic analysis. Format: functional, cell-based. The conditions noted are these: Homo sapiens.
Assay [9] addresses T1, Tubulin (Bos taurus) (UniProt Q6B856+Q862F3). As to the kind of experiment: Inhibition of bovine brain tubulin polymerization at 10 uM measured every 5 secs for 0 to 3 mins , 10 secs for 3 to 5 mins, 30 secs for 5 to 10 mins, 60 secs for 10 to 17 mins by spectrophotometric analysis.
In assay [10] the target is T1, Tubulin (Bos taurus). As to the kind of experiment: Inhibition of bovine brain tubulin polymerization at 5 uM by spectrophotometric analysis. The conditions noted are these: TDE = time-dependent effect. The essentials: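 MAP-rich bovine brain tubulin (2 mg/mL) in 80 mM PIPES pH 6.9, 2 mM MgCl2, 0.5 mM EGTA, 5% glycerol, with DMSO or compound at 5 µM. Polymerization started with 1 mM GTP at 37 °C. Absorbance at 340 nm followed over 17 min (5 s intervals to 3 min, 10 s to 5 min, 30 s to 10 min, 60 s to 17 min).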

The target in assay [11] is T1, Tubulin (Bos taurus). The assay can be described thus: Inhibition of bovine brain tubulin polymerization at 3 uM measured every 5 secs for 0 to 3 mins , 10 secs for 3 to 5 mins, 30 secs for 5 to 10 mins, 60 secs for 10 to 17 mins by spectrophotometric analysis.
The subject of assay [12] is A549. As to the kind of experiment: Inhibition of alpha-tubulin formation in human A549 cells at 50 nM after 24 hrs by TRITC/Hoechst 33258 staining-based immunofluorescence microscopic analysis. Format: cell-based.
Assay [13] deals with Thoracic aorta. The assay can be described thus: Antiangiogenic activity in Sprague-Dawley rat thoracic aorta ring assessed as inhibition of microvessel outgrowth at 0.33 uM measured on day 6 by inverse microscopic analysis. Format: functional, tissue-based. The essentials: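 Aortas from 6-week Sprague Dawley rats taken under ether anesthesia, rinsed in serum-free M199 and cut into 1-mm rings. Rings embedded in Matrigel and held 1 h at 37 °C. Serum-free M199, with or without 20% FBS, then added with test agents at various concentrations. Sprouting imaged by inverted microscope on day 6.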

For assay [14], the system named is HUVEC. As to the kind of experiment: Antiangiogenic activity in HUVEC assessed as inhibition of tubular structure formation at 0.033 to 0.33 uM after 8 hrs by microscopic analysis. Format: functional, cell-based. The conditions noted are these: Homo sapiens.

Active and inactive are the calls of the source. The rule behind the calls is not given here.

By inhibition is commonly meant the change of the read-out against control, counted positive when it falls. With `c1ccc2cc3[nH]c(-c4cscn4)nc3cc2c1`, the inhibition at 10 µM in [1] came to 2%. Besides, the inhibition at 100 µM in assay [2] was 59%.

Regarding `Cc1cc2nc(-c3cscn3)[nH]c2cc1C`, in assay [1], the inhibition at 10 µM came out at 0%. The inhibition at 100 µM in assay [2] turned out to be 0%.

For `Cc1ccc2nc(-c3ccccn3)[nH]c2c1`, in assay [1], the inhibition at 10 µM was found to be 7%. In [2], the inhibition at 100 µM came out at 10%.

For orientation: IC50 means the concentration that gives 50% inhibition. For the molecule `c1ccc2[nH]cnc2c1` [BENZIMIDAZOLE], the IC50 was greater than 100 µM in assay [3]; greater than 100 µM in [4]; greater than 100 µM in [5]; greater than 100 µM in [6]; greater than 250 µM in assay [8]. For the same molecule, the inhibition at 10 µM in assay [1] came to 0%. Also, the inhibition at 100 µM in assay [2] was 11%. For the same molecule, in assay [7], the inhibition result is “Active”.

`c1cc2[nH]c(-c3cscn3)nc2cn1`: in assay [1], the inhibition at 10 µM was found to be 8%. Also, the inhibition at 100 µM in assay [2] is 0%.

Consider `CC(=O)O[C@H]1C(=O)[C@@]2(C)[C@H]([C@H](OC(=O)c3ccccc3)[C@]3(O)C[C@H](OC(=O)[C@H](O)[C@@H](NC(=O)c4ccccc4)c4ccccc4)C(C)=C1C3(C)C)[C@]1(OC(C)=O)CO[C@@H]1C[C@@H]2O`, for which the inhibition result in assay [9] was “inactive”.

As to `O=C(c1ccccc1)c1ccc2[nH]c(-c3cscn3)nc2c1`, the inhibition entry in [10] is “tde”.

For `COC(=O)Nc1nc2cc(C(=O)c3cccs3)ccc2[nH]1`, in assay [11], the inhibition entry is “Active”.

For `O=C(Nc1scnc1-c1nc2ccccc2[nH]1)NC1CC1`, the inhibition result in assay [10] was “tde”.

`c1ccc(Cn2c(-c3ccccc3)nc3ccccc32)cc1`: the inhibition at 10 µM in assay [1] came to 7%. For the same molecule, the inhibition at 100 µM in assay [2] came out at 38%.

For the molecule `Clc1ccc2[nH]c(-c3cscn3)nc2c1`, the inhibition at 10 µM in assay [1] worked out at 7%. Besides, the inhibition at 100 µM in assay [2] worked out at 53%.

`CC[C@]1(O)C[C@@H]2CN(CCc3c([nH]c4ccccc34)[C@@](C(=O)OC)(c3cc4c(cc3OC)N(C)[C@H]3[C@@](O)(C(=O)OC)[C@H](OC(C)=O)[C@]5(CC)C=CCN6CC[C@]43[C@@H]65)C2)C1`: in [12], the inhibition entry is “Active”.

As for `CCN(CC)CCNC(=O)c1c(C)[nH]c(/C=C2\C(=O)Nc3ccc(F)cc32)c1C`, the inhibition entry in assay [13] and in [14] was “Active” in each case.

Source of the values: ChEMBL document CHEMBL3585241, “Synthesis and biological evaluation of thiabendazole derivatives as anti-angiogenesis and vascular disrupting agents” (Bioorg Med Chem, 2015).
